This note sets out measurements from ChEMBL document CHEMBL1156022, “Discovery of N-{N-[(3-cyanobenzene) sulfonyl]-4(R)-(3,3-difluoropiperidin-1-yl)-(l)-prolyl}-4-[(3',5'-dichloro-isonicotinoyl) amino]-(l)-phenylalanine (MK-0617), a highly potent and orally active VLA-4 antagonist” (Bioorg Med Chem Lett, 2009).

Data set [1] addresses T1, Integrin alpha-4/beta-1 (Homo sapiens, UniProt P05556+P13612). As to the kind of experiment: Displacement of [35S]-labeled ligand from VLA4 in human Jurkat cells washed with buffer containing non activating Ca2+ and Mg2+ by competitive binding assay. It is filed as cell-based. In a few lines:
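Competition binding in Jurkat cells with a ³⁵S-labeled ligand, VLA-4 held non-activated in Ca²⁺/Mg²⁺ buffer; IC₅₀ reported; data are means of three independent runs or n = 1.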

Data set [2] concerns Integrin alpha-4/beta-1 (Rattus norvegicus). As to the kind of experiment: Receptor occupancy of VLA4 in rat whole blood washed with buffer containing non activating Ca2+ and Mg2+ at 37 degC after 12 hrs.
The test system of data set [3] is Rattus norvegicus. As to the kind of experiment: Receptor occupancy of VLA4 in rat at 5 mg/kg, po after 24 hrs. It is filed as functional. In a few lines: (§1)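 Parent acid given orally to rats at 5 mpk; VLA-4 receptor occupancy assayed at 12 h and 24 h after dosing.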
Data set [4] deals with T1, Integrin alpha-4/beta-1. As to the kind of experiment: Displacement of [35S]-labeled ligand from VLA4 in human Jurkat cells washed with buffer containing activating Mn2+ by competitive binding assay. It is filed as cell-based.
Data set [5] concerns Rattus norvegicus. As to the kind of experiment: Receptor occupancy of VLA4 in rat at 5 mg/kg, po after 12 hrs. In kind it is functional. The method in brief:
as §1

The target in data set [6] is T1, Integrin alpha-4/beta-1. As to the kind of experiment: Receptor occupancy of VLA4 in whole blood washed with buffer containing activating Mn2+ at 37 degC after 3 hrs. In kind it is tissue-based.
Data set [7] deals with Integrin alpha-4/beta-1 (Rattus norvegicus). As to the kind of experiment: Receptor occupancy of VLA4 in rat whole blood washed with buffer containing non activating Ca2+ and Mg2+ at 37 degC after 24 hrs.
For data set [8], the system named is Rattus norvegicus. As to the kind of experiment: AUC in rat at 5 mg/kg, po. In kind it is ADME, organism-based, Plasma. Also noted: dose 5 mg/kg, route oral. As to conditions: in vivo.
Data set [9] can be described thus: Bioavailability in rat at 5 mg/kg, po. Conditions: in vivo. In kind it is ADME, organism-based.
Data set [10] in a line: Plasma clearance in rat at 5 mg/kg, po. It is filed as ADME, organism-based. Further details: dose 5 mg/kg, route oral.
A short description of data set [11]: Cmax in rat at 5 mg/kg, po. It is filed as ADME, organism-based. Further details: dose 5 mg/kg, route oral. Conditions: in vivo.
The target of data set [12] is T1, Integrin alpha-4/beta-1. As to the kind of experiment: Inhibition of VLA4 in human whole blood. The method in brief: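 Competitive binding run in human whole blood; IC₅₀ read-out.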
Data set [13] has as its system Rattus norvegicus. As to the kind of experiment: Receptor occupancy of VLA4 in rat at 1.5 mg/kg after 12 hrs. It is filed as functional. The method in brief: (§2)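 Ethyl ester prodrug given orally to rats at 1.5 mpk; VLA-4 receptor occupancy measured at 12 h and 24 h post-dose.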
Data set [14] concerns Rattus norvegicus. As to the kind of experiment: Receptor occupancy of VLA4 in rat at 1.5 mg/kg after 24 hrs. It is filed as functional. In a few lines: as §2

T1 sequence (P05556 whole entry): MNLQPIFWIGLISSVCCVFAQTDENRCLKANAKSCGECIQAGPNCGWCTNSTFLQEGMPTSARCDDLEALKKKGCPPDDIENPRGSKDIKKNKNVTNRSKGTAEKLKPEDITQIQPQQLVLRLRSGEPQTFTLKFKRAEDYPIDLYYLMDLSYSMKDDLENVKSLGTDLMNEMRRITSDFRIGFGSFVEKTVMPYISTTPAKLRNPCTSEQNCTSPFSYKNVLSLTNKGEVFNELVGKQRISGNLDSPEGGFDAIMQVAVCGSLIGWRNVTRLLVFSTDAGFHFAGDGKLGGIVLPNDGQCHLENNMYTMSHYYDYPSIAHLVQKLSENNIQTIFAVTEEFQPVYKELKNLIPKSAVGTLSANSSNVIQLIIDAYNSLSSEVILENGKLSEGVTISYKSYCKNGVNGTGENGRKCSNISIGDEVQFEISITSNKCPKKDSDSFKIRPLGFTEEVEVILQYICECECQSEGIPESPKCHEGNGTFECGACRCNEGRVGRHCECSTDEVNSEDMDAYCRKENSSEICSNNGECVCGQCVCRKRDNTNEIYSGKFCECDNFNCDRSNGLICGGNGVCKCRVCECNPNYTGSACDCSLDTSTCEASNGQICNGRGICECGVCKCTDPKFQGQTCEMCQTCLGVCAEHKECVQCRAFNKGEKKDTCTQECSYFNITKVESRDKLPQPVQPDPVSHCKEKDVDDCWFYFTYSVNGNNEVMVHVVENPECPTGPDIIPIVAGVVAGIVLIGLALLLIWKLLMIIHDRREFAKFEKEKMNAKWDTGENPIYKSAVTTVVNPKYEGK
T1 sequence (P13612 whole entry): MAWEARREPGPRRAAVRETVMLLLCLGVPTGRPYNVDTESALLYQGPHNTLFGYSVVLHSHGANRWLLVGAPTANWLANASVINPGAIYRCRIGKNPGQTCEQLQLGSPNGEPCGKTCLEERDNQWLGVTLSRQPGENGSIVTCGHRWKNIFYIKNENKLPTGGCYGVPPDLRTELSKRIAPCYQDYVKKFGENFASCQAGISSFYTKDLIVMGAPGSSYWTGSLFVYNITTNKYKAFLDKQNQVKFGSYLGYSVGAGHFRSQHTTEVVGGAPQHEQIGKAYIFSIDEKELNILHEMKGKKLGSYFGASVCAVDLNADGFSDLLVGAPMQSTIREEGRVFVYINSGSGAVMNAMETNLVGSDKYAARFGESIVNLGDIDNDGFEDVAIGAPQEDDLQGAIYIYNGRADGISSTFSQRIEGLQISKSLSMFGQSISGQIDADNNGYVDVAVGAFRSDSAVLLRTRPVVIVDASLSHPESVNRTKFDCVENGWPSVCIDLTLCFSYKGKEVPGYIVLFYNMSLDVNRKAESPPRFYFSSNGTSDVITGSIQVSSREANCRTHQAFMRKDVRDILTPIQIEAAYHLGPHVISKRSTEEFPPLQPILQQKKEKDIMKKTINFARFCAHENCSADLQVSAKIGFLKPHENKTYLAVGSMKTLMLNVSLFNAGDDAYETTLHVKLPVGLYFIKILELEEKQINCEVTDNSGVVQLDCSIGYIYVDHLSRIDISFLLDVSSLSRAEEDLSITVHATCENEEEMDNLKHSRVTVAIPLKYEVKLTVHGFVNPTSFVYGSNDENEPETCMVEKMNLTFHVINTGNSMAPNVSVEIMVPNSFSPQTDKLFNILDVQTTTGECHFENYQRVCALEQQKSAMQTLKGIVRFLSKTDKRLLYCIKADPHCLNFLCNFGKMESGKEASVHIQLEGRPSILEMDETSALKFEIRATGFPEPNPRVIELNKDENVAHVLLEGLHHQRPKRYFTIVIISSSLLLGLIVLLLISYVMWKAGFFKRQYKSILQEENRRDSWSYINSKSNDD

`N#Cc1cccc(S(=O)(=O)N2C[C@H](N3CCCC(F)C3)C[C@H]2C(=O)N[C@@H](Cc2ccc(NC(=O)c3c(Cl)cncc3Cl)cc2)C(=O)O)c1` (stereo not given in full) showed an IC50 in data set [1] of 0.21 nM.
On the same count and under the same terms, as for `N#Cc1cccc(S(=O)(=O)N2C[C@H](N3CC(F)C3)C[C@H]2C(=O)N[C@@H](Cc2ccc(NC(=O)c3c(Cl)cncc3Cl)cc2)C(=O)O)c1`, the figure is 0.27 nM.
The same measure, in the same setting: the same measure for `N#Cc1cccc(S(=O)(=O)N2C[C@H](N3CC[C@@H](F)C3)C[C@H]2C(=O)N[C@@H](Cc2ccc(NC(=O)c3c(Cl)cncc3Cl)cc2)C(=O)O)c1`: 0.12 nM.
With `N#Cc1cccc(S(=O)(=O)N2C[C@H](N3CCCC(F)(F)C3)C[C@H]2C(=O)N[C@@H](Cc2ccc(NC(=O)c3c(Cl)cncc3Cl)cc2)C(=O)O)c1`, the Activity amounted to 70% in [2]; 22% in data set [3]; 65% in data set [5]; 95% in data set [6]; 40% in data set [7]. In addition, the IC50 came out at 0.02 nM in data set [4], 0.03 nM in [1] and 0.07 nM in data set [12]. The AUC in data set [8] came out at 0.05 µM·h. Moreover, in data set [9], the bioavailability is less than 5%. For the same compound, the CL/F in data set [10] is greater than 100 mL/min/kg. Moreover, the Cmax in data set [11] came to 27 nM.
For the compound `N#Cc1cccc(S(=O)(=O)N2C[C@H](N3CCCCC3)C[C@H]2C(=O)N[C@@H](Cc2ccc(NC(=O)c3c(Cl)cncc3Cl)cc2)C(=O)O)c1`, the IC50 in data set [1] was 0.11 nM.
As to `CCOC(=O)[C@H](Cc1ccc(NC(=O)c2c(Cl)cncc2Cl)cc1)NC(=O)[C@@H]1C[C@@H](N2CCCC(F)(F)C2)CN1S(=O)(=O)c1cccc(C#N)c1`, the Activity stood at 88% in [13] and 60% in data set [14].
For `N#Cc1cccc(S(=O)(=O)N2C[C@H](N(CC(F)(F)F)C3CCC3)C[C@H]2C(=O)N[C@@H](Cc2ccc(NC(=O)c3c(Cl)cncc3Cl)cc2)C(=O)O)c1`, the figures for the IC50 in data set [1] and in data set [12] were 0.02 nM and 3.1 nM, respectively.
Regarding `N#Cc1cccc(S(=O)(=O)N2C[C@H](N3CC[C@H](F)C3)C[C@H]2C(=O)N[C@@H](Cc2ccc(NC(=O)c3c(Cl)cncc3Cl)cc2)C(=O)O)c1`, the IC50 in data set [1] amounted to 0.24 nM.
The compound `N#Cc1cccc(S(=O)(=O)N2C[C@H](N3CCCC3)C[C@H]2C(=O)N[C@@H](Cc2ccc(NC(=O)c3c(Cl)cncc3Cl)cc2)C(=O)O)c1` came in with an IC50 in [1] of 0.22 nM.
In [6], `N#Cc1cccc(S(=O)(=O)N2C[C@H](NC3CCC3)C[C@H]2C(=O)N[C@@H](Cc2ccc(NC(=O)c3c(Cl)cncc3Cl)cc2)C(=O)O)c1` registered an Activity of 95%. This compound yielded an IC50 in data set [1] of 0.15 nM.
Compound `N#Cc1cccc(S(=O)(=O)N2C[C@H](N3CCC(F)(F)C3)C[C@H]2C(=O)N[C@@H](Cc2ccc(NC(=O)c3c(Cl)cncc3Cl)cc2)C(=O)O)c1` displayed an IC50 in data set [1] of 0.1 nM. That is a sub-nanomolar value.
Same read-out and setting: as for `N#Cc1cccc(S(=O)(=O)N2C[C@H](N3CCC(F)(F)CC3)C[C@H]2C(=O)N[C@@H](Cc2ccc(NC(=O)c3c(Cl)cncc3Cl)cc2)C(=O)O)c1`, the figure is 0.22 nM.
Regarding `CCOC(=O)[C@H](Cc1ccc(NC(=O)c2c(Cl)cncc2Cl)cc1)NC(=O)[C@@H]1C[C@@H](NC2CCC2)CN1S(=O)(=O)c1cccc(C#N)c1`, in [14], the Activity amounted to 25%.
Compound `N#Cc1cccc(S(=O)(=O)N2C[C@H](N3CCC3)C[C@H]2C(=O)N[C@@H](Cc2ccc(NC(=O)c3c(Cl)cncc3Cl)cc2)C(=O)O)c1` gave an IC50 in data set [1] of 0.15 nM.
Regarding `N#Cc1cccc(S(=O)(=O)N2C[C@H](N3CC(F)(F)C3)C[C@H]2C(=O)N[C@@H](Cc2ccc(NC(=O)c3c(Cl)cncc3Cl)cc2)C(=O)O)c1`, in data set [1], the IC50 was 0.9 nM.
The same measure, in the same setting: as for `N#Cc1cccc(S(=O)(=O)N2C[C@H](N3CCC(F)CC3)C[C@H]2C(=O)N[C@@H](Cc2ccc(NC(=O)c3c(Cl)cncc3Cl)cc2)C(=O)O)c1`, the figure is 0.35 nM.
